ABCG2 block: inhibitors of human ABCG2 transporter, ABCB1 counter-screen | Q9UNQ0 | inhibition, % at 6.6 µM | actives 0.1% (n = 190,000) | AID 1325 | IgMXP3 cells, JC-1 efflux, flow cytometry;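 active = inhibition above 80%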;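 note: 0% = DMSO and 100% = nicardipine control wells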
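material = IgMXP3 (ABCG2) plus far-red-tagged CCRF-Adr (ABCB1) cells | amount = 3 million cells/mL, equal mix of both lines | also added = JC-1 transporter substrate | dosing = one concentration, 6.6 µM final | schedule = 10 min at 25 °C | measured by = flow cytometric JC-1 green MFI at 530 nm | read-out basis = percent efflux inhibition, scaled nicardipine 100% to DMSO 0%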
RGS7-Gao reg: regulators of human RGS7-Galphao interaction | P09471 | Multiplexed bead flow cytometry, RGS7-Galphao binding; actives lie on both sides | binding response (% of control), % at 10 µM | actives 0.35% (n = 220,000) | AID 1439; in the data active = binding response below about 49% or above about 150%; inconclusive = no clear call, values can overlap the other calls; inactive = in between;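 note: fluorescent Galphao held in activated GDP-AlF4 state binding bead-coupled RGS7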
Target sequence (P09471 whole entry, looked up): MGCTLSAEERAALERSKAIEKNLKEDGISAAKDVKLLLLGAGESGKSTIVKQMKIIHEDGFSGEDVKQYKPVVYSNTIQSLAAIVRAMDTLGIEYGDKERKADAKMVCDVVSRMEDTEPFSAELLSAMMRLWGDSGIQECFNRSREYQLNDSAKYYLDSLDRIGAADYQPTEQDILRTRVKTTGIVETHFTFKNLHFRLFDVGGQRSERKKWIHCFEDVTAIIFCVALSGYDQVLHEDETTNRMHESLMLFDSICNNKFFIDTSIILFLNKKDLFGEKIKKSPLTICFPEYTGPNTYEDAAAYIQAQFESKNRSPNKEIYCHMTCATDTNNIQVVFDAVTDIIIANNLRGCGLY
RGS8-Gao: human RGS8-Galphao interaction regulation; P09471; multiplexed bead flow cytometry, RGS8-Galphao binding; actives lie on both sides; response (percent of control binding), % at 10 µM; actives 0.34% (n = 220,000); in the data active = response below about 60% or above about 140%; inactive = in between;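 note: Galphao activated as the GDP aluminium fluoride complex binding bead-coupled RGS8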
ABCB1 inh: inhibitors of human ABCB1 transporter, ABCG2 counter-screen; P08183; CCRF-Adr cells, JC-1 efflux, flow cytometry; inhibition, % at 6.6 µM; actives 0.067% (n = 190,000); in the data active = inhibition above about 40%;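 note: 0% = vehicle and 100% = reference inhibitor; higher value means more JC-1 retained so stronger ABCB1 efflux block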
RGS16-Gao: modulates binding between human RGS16 and Galphao; AID 1441; actives 0.38% (n = 220,000); binding response (% of control), % at 10 µM; O15492+P09471; bead-based flow cytometry RGS16-Galphao binding, fluorescence; actives lie on both sides;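 note: Galphao activated by GDP with aluminum fluoride before binding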
Target sequence (O15492 whole entry, looked up): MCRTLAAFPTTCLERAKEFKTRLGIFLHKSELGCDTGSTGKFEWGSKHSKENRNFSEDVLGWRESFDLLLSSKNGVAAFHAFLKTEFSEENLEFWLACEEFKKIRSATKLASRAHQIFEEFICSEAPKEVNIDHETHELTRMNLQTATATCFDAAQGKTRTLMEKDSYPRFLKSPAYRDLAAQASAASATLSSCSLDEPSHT
Target sequence (P09471 whole entry, looked up): as the sequence (P09471 whole entry, looked up) above
RGS4-Gao reg: modulates binding of RGS4 to human Galphao. Multiplexed bead flow cytometry; actives lie on both sides. binding response (% of control), % at 10 µM. actives 0.33% (n = 220,000); in the data active = binding response below about 49% or above about 150%; inactive = in between;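 note: fluorescent Galphao activated with aluminum fluoride binding bead-coupled RGS4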
RGS-Gao: RGS4-Galphao interaction regulator (human). shares compounds with RGS16-Gao. multiplexed bead flow cytometry, RGS–Galpha-o binding. RGS4–Galpha-o binding response, % at 10 µM. actives 99% (n = 1,600);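 note: fluorescently labeled Galpha-o bound to GDP with aluminium fluoride binding biotinylated RGS beads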
Biotin-avidin: counter-screen: compounds disrupting biotin binding to avidin beads; shares compounds with RGS16-Gao; streptavidin beads, fluorescein-biotin binding, flow cytometry; inhibition, % at 10 µM; 1,700 tested, under 10 active;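 active = inhibition above 50%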;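 note: median green fluorescence of gated singlet beads compared with DMSO control wells; 0% = DMSO wells and 100% = complete loss of bead fluorescence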
RGS8-Gao confirm: RGS8-Galphao interaction regulation, single point confirmation. shares compounds with RGS16-Gao. bead-based flow cytometry RGS8-Galphao binding, fluorescence; actives lie on both sides. binding response (% of control), % at 10 µM. actives 3% (n = 1,700); in the data active = binding response below about 72% or above about 130%; inactive = in between;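 note: Galphao activated as GDP AlF4 complex before binding bead RGS8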
RGS7-Gao confirm: RGS7-Galphao interaction regulation, single point confirmation; shares compounds with RGS16-Gao; actives 7.8% (n = 1,700); response (percent of control binding), % at 10 µM; AID 1837; bead-based flow cytometry RGS7-Galphao binding; actives lie on both sides; in the data active = response below about 75% or above about 130%; inactive = in between;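 note: fluorescent Galphao activated with GDP and aluminum fluoride binding bead-coupled RGS7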
RGS16-Gao conf: confirmation of regulators of human RGS16-Galphao interaction; shares compounds with RGS16-Gao; bead-based flow cytometry, RGS16-Galphao binding; actives lie on both sides; response (% of control binding), % at 10 µM; actives 4% (n = 1,700); in the data active = response below about 74% or above about 130%; inactive = in between;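 note: Galphao activated as the GDP aluminium fluoride complex binding bead-coupled RGS16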
RGS4-Gao single: RGS4-Galphao interaction regulation, single point confirmation; shares compounds with RGS16-Gao; RGS4-Galphao binding, multiplexed bead flow cytometry; actives lie on both sides; binding response (% of control), % at 10 µM; actives 4% (n = 1,700); AID 1840; in the data active = binding response below about 74% or above about 130%; inactive = in between
RGS19-Gao conf: RGS19-Galphao interaction regulation, single point confirmation; bead-based flow cytometry RGS19-Galphao binding; actives lie on both sides; actives 5% (n = 1,700); response (percent of control binding), % at 10 µM; shares compounds with RGS16-Gao; in the data active = response below about 50% or above about 160%; inactive = in between;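 note: 100% = no compound control and 0% = blank background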
Starred values were filed as active, the others as inactive; i = inactive; ? = inconclusive; . = no result given; + = active, no number; [ ] = remark or other dose. The list is not random: actives were taken first. Their share in the collection is about 0.9%. Unless noted, the rule behind the calls is not given here.

SMILES	ABCG2 block	RGS7-Gao reg	RGS8-Gao	ABCB1 inh	RGS16-Gao	RGS4-Gao reg	Biotin-avidin	RGS8-Gao confirm	RGS7-Gao confirm	RGS16-Gao conf	RGS4-Gao single	RGS19-Gao conf	others
CCOC(=O)c1oc2cccc(OCC(O)CNC(C)C)c2c1C (configuration not stated)	1	184*[activator]	125	1	231*[activator]	204*[activator]	2	99	93	93	94	96
O=[N+]([O-])c1ccccc1NCCNS(=O)(=O)c1ccc(Cl)cc1	13	101	103	1	105	102	.	.	.	.	.	.
COc1ccc(S(=O)(=O)N2CCC(N3CCCCC3)CC2)cc1	0	101	103	0	98	98	.	.	.	.	.	.
COc1ccccc1OCCOCCOc1c(C)cc(C)cc1Br	-1	106	122	0	227*[activator]	110	2	97	96	98	99	93	RGS-Gao=110*
CC1CCC(N(CCCN)Cc2ccco2)CC1C (configuration not stated)	0	91	99	0	101	97	.	.	.	.	.	.
Cc1noc(C)c1CSc1ncnc2sc3c(c12)CCCCC3	0	96	97	3	96	96	.	.	.	.	.	.
CC(C)CNC(=O)c1ccccc1SCC(=O)NC12CC3CC(CC(C3)C1)C2	4	79	68	1	23*	78	0	98	109	105	104	137	RGS-Gao=78*
COc1ccccc1NC(=O)CC(c1ccc(OC(C)C)cc1)c1ccccc1OC (configuration not stated)	48	107	104	5	102	104	.	.	.	.	.	.
O=c1c2ccccc2nnn1CSc1nc2ccccc2[nH]1	0	100	98	0	92	101	.	.	.	.	.	.
O=C(NCCSc1ccc(Cl)cc1)c1ccc(CN2CCOCC2)cc1	1	97	103	0	104	102	.	.	.	.	.	.
Cc1onc(-c2ccccc2)c1C(=O)N/N=C/C=C/c1ccccc1	.	?	101	.	104	101	.	.	.	.	.	.
COc1cccc(NC(=O)CSc2nnc(CN3CCOCC3)n2C)c1	1	22*	17*	0	6.3*	31*	1	103	102	103	102	100
NC1=NC(=O)CC(C(=O)NCCc2ccccc2)S1 (configuration not stated)	5	-29*	3.8*	0	-73*	-82*	-2	115	161*[activator]	130*[activator]	137*[activator]	326*[activator]
COc1ccc(Cc2nc3c4c(ncn3n2)Oc2c(ccc3ccccc23)C4c2ccc(OC)c(OC)c2)cc1 (configuration not stated)	7	102	102	12	106	105	.	.	.	.	.	.
CC(C)c1ccc(OCc2cccc(C(=O)N/N=C/c3cccnc3)c2)cc1	9	98	96	0	77	95	.	.	.	.	.	.
CCOc1cc(/C=N/O)ccc1OCc1ccc([N+](=O)[O-])cc1	35	101	99	2	98	101	.	.	.	.	.	.
NS(=O)(=O)c1ccc(CCNC(=O)CCCCCn2c(=S)[nH]c3ccc(Br)cc3c2=O)cc1	-1	121	122	0	125	119	.	.	.	.	.	.
CCOc1ccc(C2NC(=O)NC(C)=C2C(=O)OC)cc1C (configuration not stated)	0	.	.	0	.	.	2	102	100	101	104	95
COc1cccc(NC(=O)Nc2cc(C)ccc2OC)c1	1	26*	34*	0	22*	36*	2	98	95	97	100	103
CC#CC[N+](C)(C)CCCCCCCCCCCC	0	101	106	0	102	105	.	.	.	.	.	.
Cc1ccc2[nH]cc(CCNC(=O)Nc3ccccc3)c2c1	17	.	.	0	.	.	0	104	107	105	102	97
COc1ccccc1-c1nc2ccccc2c(=O)n1NC(=O)c1cccs1	4	100	103	2	98	103	.	.	.	.	.	.
Cc1[nH]c2ccccc2c1/C=N/NC(=S)NCc1ccccc1	2	?	106	-1	159	159*[activator]	1	110	226*[activator]	146*[activator]	165*[activator]	294*[activator]
S=C(Nc1ccc2c(c1)OCCO2)Nc1ccc2c(c1)OCO2	4	93	97	0	99	90	.	.	.	.	.	.
COc1ccc(/C=C/c2nnc(NC(C)=O)s2)cc1	.	?	110	.	144	158*[activator]	-2	100	106	101	102	106
SMILES	ABCG2 block	RGS7-Gao reg	RGS8-Gao	ABCB1 inh	RGS16-Gao	RGS4-Gao reg	Biotin-avidin	RGS8-Gao confirm	RGS7-Gao confirm	RGS16-Gao conf	RGS4-Gao single	RGS19-Gao conf	others
C=CCN(CC(=O)NCc1ccccc1)C(=O)c1csnn1	0	.	.	0	.	.	1	100	100	99	100	91
O=C(Nc1ccccn1)NC1CCCCC1	3	.	.	1	.	199*[activator]	0	101	102	102	104	111
CC(=O)/C(=N/Nc1ccccc1)Sc1nnc(C(O)c2ccccc2)n1-c1ccccc1 (configuration not stated)	-7	96	85	0	18*	99	0	95	105	99	101	106	RGS-Gao=99*
O=C(CCC1CCCC1)Nc1cccn(Cc2ccccc2Br)c1=O	.	?	93	.	95	96	.	.	.	.	.	.
O=S(=O)(c1ccc(F)cc1)N1CCC(N2CCCC2)CC1	2	163*[activator]	102	0	109	107	.	.	.	.	.	.	RGS-Gao=107*
O=C1CSC(=Nc2ccc(Cl)cc2)N1Cc1cccnc1	.	?	55*	.	19*	5.3*	0	93	90	93	94	109
O=C(Nc1ccc(Nc2ccncc2)cc1)c1ccc(Nc2ccnc3ccc([N+](=O)[O-])cc23)cc1	.	?	59*	.	36	24*	-1	104	88	99	90	87
COCc1cc(C)nc(SCC(=O)Nc2ccc(C)c(C)c2)c1C#N	8	99	102	1	-63*	100	.	.	.	.	.	.	RGS-Gao=100*

Screens: PubChem, NMMLSC
